Measurements reported in ChEMBL document CHEMBL2429835.
Values after ≈ are worked out from the molar mass of the structure shown. Active and inactive are the calls of the source. The calls are words filed in the database; no cut-off is given here.

Legend:
[1] = test system: Mycobacterium tuberculosis; assay: Antimycobacterial activity against streptomycin-resistant Mycobacterium tuberculosis ATCC 35820; format: functional
In short: (§1)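 Strain (H37Rv or ATCC single-drug-resistant isolates) grown to late log phase in 7H9 with 0.2% glycerol, 0.05% Tween80, 10% OADC. Cells washed into PBS, passed through 8 μm filter, frozen; CFU titred on 7H11 agar. MABA MIC is the lowest concentration giving ≥90% growth inhibition versus untreated controls.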

[2] = test system: Mycobacterium tuberculosis; assay: Antimycobacterial activity against cycloserine-resistant Mycobacterium tuberculosis ATCC 35826; format: functional; in short: as §1
[3] = test system: Mycobacterium tuberculosis variant bovis BCG; assay: Antimycobacterial activity against Mycobacterium bovis BCG ATCC 35734 at 100 ug/ml after 8 days by microplate Alamar blue assay; format: functional, organism-based
In short: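 MABA in 7H12 (M. abscessus, M. bovis BCG) or 7H9 (others). Pre-dye incubation: M. abscessus 37 °C 3 days; BCG 37 °C 7 days; M. chelonae 30 °C 3 days; M. marinum 30 °C 5 days; M. avium and M. kansasii 37 °C 6 days. Then 20% Tween80 plus Alamar blue added: 4 h (abscessus), 6 days (chelonae), 1 day (others). Tested at 100 μg/mL.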

[4] = test system: Mycobacterium tuberculosis; assay: Antimycobacterial activity against isoniazid-resistant Mycobacterium tuberculosis ATCC 35822; format: functional; in short: as §1
[5] = test system: Mycobacterium tuberculosis; assay: Antimycobacterial activity against kanamycin-resistant Mycobacterium tuberculosis ATCC 35827; format: functional; in short: as §1
[6] = test system: Mycobacterium tuberculosis; assay: Antimycobacterial activity against rifampin-resistant Mycobacterium tuberculosis ATCC 35838; format: functional; in short: as §1

Compound | MIC90 [1] [µg/mL] | MIC90 [2] [µg/mL] | Activity [3] | MIC90 [4] [µg/mL] | MIC90 [5] [µg/mL] | MIC90 [6] [µg/mL]
O=c1cc(-c2ccccc2)c2ccc(Cl)cc2o1 | 46.9 (≈ 183 µM) | 47.3 (≈ 184 µM) | inactive | 76.5 (≈ 298 µM) | 47.4 (≈ 185 µM) | 45.4 (≈ 177 µM)
CCOC(=O)c1c(-c2ccccc2)c2ccc(Cl)cc2oc1=O | 46.9 (≈ 143 µM) | 47.3 (≈ 144 µM) | inactive | 31.7 (≈ 96.4 µM) | 43.9 (≈ 134 µM) | 44.7 (≈ 136 µM)
NC[C@H]1O[C@H](O[C@H]2[C@H](O)[C@@H](O[C@H]3O[C@H](CO)[C@@H](O)[C@H](N)[C@H]3O)[C@H](N)C[C@@H]2N)[C@H](O)[C@@H](O)[C@@H]1O [KANAMYCIN] | 0.76 (≈ 1.57 µM) | 1.12 (≈ 2.31 µM) |  | 0.72 (≈ 1.49 µM) | > 25 | 0.73 (≈ 1.51 µM)
N[C@@H]1CONC1=O [CYCLOSERINE] | 4.9 (≈ 48 µM) | > 10.2 |  | 5 (≈ 49 µM) | 4.9 (≈ 48 µM) | 4.8 (≈ 47 µM)
O=[N+]([O-])c1cn2c(n1)OC[C@@H](OCc1ccc(OC(F)(F)F)cc1)C2 [PRETOMANID] | 0.17 (≈ 0.473 µM) | 0.18 (≈ 0.501 µM) |  | 0.05 (≈ 0.139 µM) | 0.34 (≈ 0.946 µM) | 0.07 (≈ 0.195 µM)
O=c1cc(-c2ccccc2)c2cc(Cl)ccc2o1 |  |  | inactive |  |  | 
CCOC(=O)c1c(-c2ccccc2)c2cc(Cl)ccc2oc1=O | 49.5 (≈ 151 µM) | > 100 | inactive | 44.7 (≈ 136 µM) | > 100 | 46.6 (≈ 142 µM)
CO[C@H]1/C=C/O[C@@]2(C)Oc3c(C)c(O)c4c(O)c(c(/C=N/N5CCN(C)CC5)c(O)c4c3C2=O)NC(=O)/C(C)=C\C=C\[C@H](C)[C@H](O)[C@@H](C)[C@@H](O)[C@@H](C)[C@H](OC(C)=O)[C@@H]1C [RIFAMPIN] | 0.09 (≈ 0.109 µM) | 0.02 (≈ 0.0243 µM) |  | 0.04 (≈ 0.0486 µM) | 0.02 (≈ 0.0243 µM) | > 3.29
NNC(=O)c1ccncc1 [ISONIAZID] | 0.03 (≈ 0.219 µM) | 0.04 (≈ 0.292 µM) |  | > 2.19 | 0.07 (≈ 0.51 µM) | 0.03 (≈ 0.219 µM)
CN[C@@H]1[C@H](O[C@H]2[C@H](O[C@H]3[C@H](O)[C@@H](O)[C@H](N=C(N)N)[C@@H](O)[C@@H]3N=C(N)N)O[C@@H](C)[C@]2(O)C=O)O[C@@H](CO)[C@H](O)[C@H]1O [STREPTOMYCIN] | > 9.31 | 0.53 (≈ 0.911 µM) |  | 0.56 (≈ 0.963 µM) | 1.48 (≈ 2.54 µM) | 0.47 (≈ 0.808 µM)
